Source: ChEMBL document CHEMBL1148732, “New 2-arylpyrazolo[3,4-c]quinoline derivatives as potent and selective human A3 adenosine receptor antagonists. Synthesis, pharmacological evaluation, and ligand-receptor modeling studies” (J Med Chem, 2007)

Legend:
Adenosine receptor A1 [1] = molecular target: T1, Adenosine receptor A1 (Homo sapiens, UniProt P30542); experiment: Displacement of [3H]DPCPX from human adenosine A1 receptor expressed in CHO cells; format: cell-based
T1 sequence (P30542 whole entry): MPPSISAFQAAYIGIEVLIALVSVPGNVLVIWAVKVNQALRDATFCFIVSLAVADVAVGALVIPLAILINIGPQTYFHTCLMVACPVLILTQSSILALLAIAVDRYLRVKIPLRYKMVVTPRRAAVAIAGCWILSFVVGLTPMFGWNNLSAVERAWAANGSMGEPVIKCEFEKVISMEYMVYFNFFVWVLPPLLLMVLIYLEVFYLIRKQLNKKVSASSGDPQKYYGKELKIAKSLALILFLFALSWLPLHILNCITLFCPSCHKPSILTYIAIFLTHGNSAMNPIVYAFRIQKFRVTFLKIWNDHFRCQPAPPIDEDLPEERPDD
In short: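 Five concentrations in triplicate. IC50 by nonlinear regression, converted to Ki with Cheng-Prusoff. Means ± SEM of four assays.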

Adenosine receptor A2a [2] = molecular target: T2, Adenosine receptor A2a (Homo sapiens, UniProt P29274); experiment: Displacement of [3H]NECA from human adenosine A2A receptor expressed in CHO cells at 10 uM; format: cell-based
Adenosine receptor A3 [3] = molecular target: T3, Adenosine receptor A3 (Homo sapiens, UniProt P0DMS8); experiment: Displacement of [125I]AB-MECA from human adenosine A3 receptor expressed in CHO cells; format: cell-based
T3 sequence (P0DMS8 whole entry): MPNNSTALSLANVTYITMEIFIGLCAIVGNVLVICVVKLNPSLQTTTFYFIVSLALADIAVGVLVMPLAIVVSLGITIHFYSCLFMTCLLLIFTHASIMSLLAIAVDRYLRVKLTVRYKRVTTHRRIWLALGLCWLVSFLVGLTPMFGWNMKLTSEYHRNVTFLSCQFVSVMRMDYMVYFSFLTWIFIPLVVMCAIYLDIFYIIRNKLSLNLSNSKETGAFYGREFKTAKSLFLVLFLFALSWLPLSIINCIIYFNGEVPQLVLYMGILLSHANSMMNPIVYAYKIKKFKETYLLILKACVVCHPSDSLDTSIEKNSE
In short: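 Five displacer concentrations, each in triplicate. IC50 by nonlinear regression, converted to Ki with Cheng-Prusoff. Means ± SEM of four separate assays.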

[4] = molecular target: T4, Adenosine receptor A1 (Homo sapiens) (UniProt P30542); experiment: Displacement of [3H]DPCPX from human adenosine A1 receptor expressed in CHO cells at 10 uM; format: cell-based
T4 sequence (whole entry): T1 sequence (P30542 whole entry)

Adenosine receptor A2a [5] = molecular target: T2, Adenosine receptor A2a; experiment: Displacement of [3H]NECA from human adenosine A2A receptor expressed in CHO cells; format: cell-based
[6] = molecular target: T5, Adenosine receptor A3 (Rattus norvegicus) (UniProt P28647); experiment: Antagonist activity at adenosine A3 receptor in Wistar rat hippocampal slices by prevention of glucose deprivation-induced synaptic impairment assessed as synaptic recovery at 100 nM; format: functional, tissue-based; set-up: scale not given: the % may be the effect or the level left; conditions: Hippocampus
T5 sequence (whole entry): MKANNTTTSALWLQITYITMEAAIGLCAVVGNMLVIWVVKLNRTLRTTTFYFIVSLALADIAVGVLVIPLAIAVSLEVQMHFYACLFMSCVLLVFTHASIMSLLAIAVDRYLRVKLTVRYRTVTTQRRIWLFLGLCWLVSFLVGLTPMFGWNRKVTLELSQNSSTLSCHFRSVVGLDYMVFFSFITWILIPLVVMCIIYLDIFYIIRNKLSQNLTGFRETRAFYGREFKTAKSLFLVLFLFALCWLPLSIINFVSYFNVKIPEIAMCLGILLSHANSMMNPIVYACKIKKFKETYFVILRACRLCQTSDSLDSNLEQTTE
In short: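 Male Wistar rat hippocampal slices (400 µm) superfused with oxygenated aCSF at 30-32 °C and 2 mL/min. CA1 fepsps were evoked from stratum radiatum. OGD was 7 min of glucose-free aCSF gassed with 95% N2-5% CO2. Antagonist (100 nM) was given from 10 min before until 5 min after OGD. Readout: fepsp amplitude at 15 min reperfusion as % of the 5-min pre-OGD baseline; n=5, one-way ANOVA with Newman-Keuls.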

[7] = molecular target: T6, Adenosine receptor A1 (Rattus norvegicus) (UniProt P25099); experiment: Displacement of [3H]DPCPX from Wistar rat adenosine A1 receptor at 10 uM
T6 sequence (whole entry): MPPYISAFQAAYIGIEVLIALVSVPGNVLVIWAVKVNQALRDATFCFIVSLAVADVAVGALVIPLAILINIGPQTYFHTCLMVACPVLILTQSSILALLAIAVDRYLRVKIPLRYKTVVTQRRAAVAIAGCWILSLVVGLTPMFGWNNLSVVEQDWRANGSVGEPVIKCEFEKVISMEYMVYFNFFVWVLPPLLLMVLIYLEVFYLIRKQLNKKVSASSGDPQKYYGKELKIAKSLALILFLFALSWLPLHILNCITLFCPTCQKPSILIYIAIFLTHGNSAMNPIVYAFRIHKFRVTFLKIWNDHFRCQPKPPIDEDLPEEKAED
In short: (§1)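 Male Wistar rat cortex membranes (40-50 µg protein) incubated 180 min at 25 °C with 0.2-0.5 nM [3H]DPCPX. Buffer: 50 mM Tris/HCl, 2 mM MgCl2, pH 7.7. Run in triplicate. Nonspecific binding defined with 20 µM R-PIA. GF/C filtration; KD 0.51 nM.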

Adenosine receptor A3 [8] = molecular target: T3, Adenosine receptor A3; experiment: Antagonist activity at human adenosine A3 receptor expressed in CHO cells assessed as inhibition of NECA-induced cAMP accumulation; format: functional, cell-based
In short: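 CHO cells stably expressing hA3 were plated and used after 48 h. They were preincubated 15 min at 37 °C with Ro 20-1724 (20 µM) and adenosine deaminase (1 U/mL). Compounds at several concentrations were then added with 100 nM NECA and 10 µM forskolin for 15 min at 37 °C. Lysis in 0.4 N HCl. cAMP was measured by competitive binding against [3H]cAMP (2 nM) with adrenal binding protein, 150 min at 4 °C. EC50 from sigmoid nonlinear regression.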

[9] = molecular target: T5, Adenosine receptor A3 (Rattus norvegicus); experiment: Displacement of [3H](R)-PIA from Wistar rat adenosine A3 receptor at 1 uM
In short: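 Rat testis membranes (0.1-0.2 mg protein) incubated with 4 nM [3H]-(R)-PIA and 150 nM DPCPX to block A1 sites. Buffer: 50 mM Tris/HCl pH 7.4, 1 mM EDTA, 10 mM MgCl2. Nonspecific binding defined with 15 µM (R)-PIA. Separation by filtration and scintillation counting. Result is % displacement at 1 µM.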

[10] = molecular target: Adenosine receptor A2a (Rattus norvegicus) (UniProt P30543); experiment: Displacement of [3H]CGS 21680 from Wistar rat adenosine A2A receptor at 10 uM
Adenosine receptor A1 [11] = molecular target: T7, Adenosine receptor A1 (Rattus norvegicus, UniProt P25099); experiment: Displacement of [3H]DPCPX from Wistar rat adenosine A1 receptor; in short: as §1
T7 sequence (P25099 whole entry): T6 sequence (whole entry)

[12] = molecular target: T8, Adenosine receptor A3 (Homo sapiens) (UniProt P0DMS8); experiment: Displacement of [125I]AB-MECA from human adenosine A3 receptor expressed in CHO cells at 1 uM; format: cell-based
T8 sequence (whole entry): T3 sequence (P0DMS8 whole entry)

T2 sequence (P29274 whole entry): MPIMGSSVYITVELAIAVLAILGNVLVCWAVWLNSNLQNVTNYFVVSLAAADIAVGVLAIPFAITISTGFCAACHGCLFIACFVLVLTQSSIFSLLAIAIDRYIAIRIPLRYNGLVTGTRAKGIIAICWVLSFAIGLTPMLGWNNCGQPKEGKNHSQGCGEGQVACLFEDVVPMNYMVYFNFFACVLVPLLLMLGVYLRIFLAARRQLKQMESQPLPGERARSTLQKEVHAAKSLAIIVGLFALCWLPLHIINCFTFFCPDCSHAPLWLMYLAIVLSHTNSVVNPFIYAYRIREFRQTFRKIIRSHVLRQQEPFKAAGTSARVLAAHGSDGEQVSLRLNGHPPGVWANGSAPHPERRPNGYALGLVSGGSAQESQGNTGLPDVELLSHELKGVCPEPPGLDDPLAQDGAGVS
Sequence of Adenosine receptor A2a (Rattus norvegicus) (P30543 whole entry): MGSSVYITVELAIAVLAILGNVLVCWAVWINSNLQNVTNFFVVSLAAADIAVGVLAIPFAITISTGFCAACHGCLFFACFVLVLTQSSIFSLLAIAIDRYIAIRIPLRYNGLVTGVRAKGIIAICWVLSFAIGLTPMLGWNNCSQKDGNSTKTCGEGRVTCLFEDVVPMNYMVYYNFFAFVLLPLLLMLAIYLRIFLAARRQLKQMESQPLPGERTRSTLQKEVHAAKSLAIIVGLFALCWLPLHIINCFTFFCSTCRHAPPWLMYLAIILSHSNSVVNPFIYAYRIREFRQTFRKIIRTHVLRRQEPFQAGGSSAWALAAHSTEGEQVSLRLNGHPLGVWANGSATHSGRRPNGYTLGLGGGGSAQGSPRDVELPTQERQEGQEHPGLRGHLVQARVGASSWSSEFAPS

Structure (SMILES) | Ki (Adenosine receptor A1 [1]) [nM] | Activity (Adenosine receptor A2a [2]) [%] | Ki (Adenosine receptor A3 [3]) [nM] | Activity [4] [%] | also measured
Cc1cccc(-n2cc3c(n2)c(=O)[nH]c2ccccc23)c1 | 12 | 46 | – | – | –
COc1cccc(-n2cc3c(n2)c(=O)[nH]c2ccccc23)c1 | 14 | 52 | 7.3 | – | –
O=C(Nc1nc2ccccc2c2cn(-c3ccccc3)nc12)c1ccccc1 | – | 9 | – | 0 | –
Cc1cccc(-n2cc3c(n2)c(N)nc2ccccc23)c1 | 21 | – | – | – | Ki (Adenosine receptor A2a [5]): 228 nM
O=c1[nH]c2ccccc2c2cn(Cc3ccccc3)nc12 | – | 32 | 74.5 | 8 | –
CC(=O)Nc1nc2ccccc2c2cn(-c3ccc(C)cc3)nc12 | 455 | – | 123 | – | Ki (Adenosine receptor A2a [5]): 1500 nM
Cc1ccc(-n2cc3c(n2)c(=O)[nH]c2ccccc23)cc1 | 29 | 44 | – | – | –
Cc1ccc(-n2cc3c(n2)c(N(C(=O)c2ccccc2)C(=O)c2ccccc2)nc2ccccc23)cc1 | – | 0 | 30 | 32 | –
O=c1[nH]c2ccccc2c2cn(-c3ccc([N+](=O)[O-])cc3)nc12 | 357 | 0 | 85.5 | – | –
COc1cccc(-n2cc3c(n2)c(N)nc2ccccc23)c1 | 32 | – | 229 | – | Ki (Adenosine receptor A2a [5]): 486 nM
O=c1[nH]c2ccccc2c2cn(-c3ccccc3)nc12 | 203 | 43 | – | – | –
COc1ccc(-n2cc3c(n2)c(NC(=O)C(c2ccccc2)c2ccccc2)nc2ccccc23)cc1 | – | 0 | 9 | 47 | –
COc1ccc(-n2cc3c(n2)c(=O)[nH]c2ccccc23)cc1 | 176 | 25 | – | – | –
COc1ccc(-n2cc3c(n2)c(N)nc2ccccc23)cc1 | 40 | – | – | – | –
COc1ccc(-n2cc3c(n2)c(N(C(=O)c2ccccc2)C(=O)c2ccccc2)nc2ccccc23)cc1 | – | 7 | 17.2 | 25 | Activity [6]: 84%; Activity [7]: 11%; EC50 (Adenosine receptor A3 [8]): 11.2 nM; Activity [9]: 28%; Activity [10]: 2%
O=C(c1ccccc1)N(C(=O)c1ccccc1)c1nc2ccccc2c2cn(-c3ccccc3)nc12 | – | 0 | 6.1 | 0 | –
COc1ccc(-n2cc3c(n2)c(NC(=O)c2ccccc2)nc2ccccc23)cc1 | 250 | 39 | 3.4 | – | –
O=C(Nc1nc2ccccc2c2cn(-c3ccccc3)nc12)C(c1ccccc1)c1ccccc1 | – | 21 | 8.9 | 0 | Activity [6]: 47%; Ki (Adenosine receptor A1 [11]): 1490 nM; EC50 (Adenosine receptor A3 [8]): 3.8 nM; Activity [9]: 30%; Activity [10]: 26%
Nc1nc2ccccc2c2cn(-c3ccccc3)nc12 | 659 | – | – | – | –
COc1ccc(-n2cc3c(n2)c(NC(C)=O)nc2ccccc23)cc1 | 2880 | 0 | 102 | – | –
Cc1ccc(-n2cc3c(n2)c(N)nc2ccccc23)cc1 | 45 | – | – | – | Ki (Adenosine receptor A2a [5]): 329 nM
Cc1ccc(-n2cc3c(n2)c(NC(=O)C(c2ccccc2)c2ccccc2)nc2ccccc23)cc1 | – | 3 | 11.5 | 32 | –
Cc1cccc(-n2cc3c(n2)c(N(C(=O)c2ccccc2)C(=O)c2ccccc2)nc2ccccc23)c1 | – | 20 | 23.2 | 42 | –

Second part, led by results:

Ki (Adenosine receptor A1 [1]) [nM] | Activity (Adenosine receptor A2a [2]) [%] | Ki (Adenosine receptor A3 [3]) [nM] | Activity [4] [%] | Structure (SMILES) | also measured
– | 3 | – | 0 | O=C(NCc1ccccc1)Nc1nc2ccccc2c2cn(-c3ccccc3)nc12 | –
203 | 10 | 31 | – | CC(=O)Nc1nc2ccccc2c2cn(-c3cccc(C)c3)nc12 | –
– | 15 | – | 5 | O=C(Cc1ccccc1)Nc1nc2ccccc2c2cn(-c3ccccc3)nc12 | –
57 | – | 4.3 | – | Cc1cccc(-n2cc3c(n2)c(NC(=O)c2ccccc2)nc2ccccc23)c1 | Ki (Adenosine receptor A2a [5]): 2860 nM
6800 | 20 | 3.35 | – | Cc1cccc(-n2cc3c(n2)c(NC(=O)NCc2ccccc2)nc2ccccc23)c1 | –
– | 21 | 5.6 | 55 | Cc1ccc(-n2cc3c(n2)c(NC(=O)Cc2ccccc2)nc2ccccc23)cc1 | –
559 | 4 | 14 | – | Cc1cccc(-n2cc3c(n2)c(NC(=O)C(c2ccccc2)c2ccccc2)nc2ccccc23)c1 | –
– | 3 | – | 0 | CC(=O)Nc1nc2ccccc2c2cn(-c3ccccc3)nc12 | –
– | 39 | 257 | 5 | Cc1ccc(-n2cc3c(n2)c(NC(=O)NCc2ccccc2)nc2ccccc23)cc1 | –
201 | 51 | 4.5 | – | COc1ccc(-n2cc3c(n2)c(NC(=O)Cc2ccccc2)nc2ccccc23)cc1 | –
629 | 26 | 4.4 | – | Cc1ccc(-n2cc3c(n2)c(NC(=O)c2ccccc2)nc2ccccc23)cc1 | –
60 | 24 | 3.9 | – | Cc1cccc(-n2cc3c(n2)c(NC(=O)Cc2ccccc2)nc2ccccc23)c1 | –
– | 0 | – | 43 | COc1ccc(-n2cc3c(n2)c(NC(=O)NCc2ccccc2)nc2ccccc23)cc1 | Activity [12]: 40%
